Measurements as given in ChEMBL document CHEMBL5649170, “Sustained microglial depletion with CSF1R inhibitor impairs parenchymal plaque development in an Alzheimer's disease model” (Nat Commun, 2019).
The source made the active and inactive calls. The calls are words filed in the database; no cut-off is given here.

How the values were obtained:
[1] = AUC (0 to infinity) in monkey at 1.35 mg/kg, iv administered as single dose; format: ADME, organism-based, Macaca mulatta; conditions: rhesus monkey, in vivo
[2] = target: G protein-coupled receptor kinase 5 (Homo sapiens, UniProt P34947); test: Inhibition of GRK5 (unknown origin)
Mus musculus [3] = test: Antialzheimer activity in 5XFAD mouse assessed as percent change in claudin-5 intensity of thalamus at 1200 ppm administered as rodent chow starting from 1.5 months and measured after 4 months by immunolabeling analysis relative to control; format: functional; conditions: route po, time 2.5 months, 1825 h
[4] = target: Serine/threonine-protein kinase MRCK alpha (Homo sapiens, UniProt Q5VT25); test: Inhibition of CDC42_BPA (unknown origin)
Mus musculus [5] = test: Prevention of C1qa gene upregulation in 5XFAD mouse hippocampus at 1200 ppm administered as rodent chow starting from 1.5 months and measured after 7 months by Nanostring analysis; format: functional, tissue-based; conditions: route po, time 5.5 months
Mus musculus [6] = test: (§1) Antialzheimer activity in 5XFAD mouse assessed as iron reactivity by measuring hemosiderin intensity of prussian blue staining in retro spinal cortex at 1200 ppm administered as rodent chow starting from 1.5 months and measured after 4 months by confocal microscopic analysis (reference value: 0.1 to 8.816 a.u.); format: functional; conditions: route po, time 2.5 months, 1825 h
Procedure, shortened: (§2)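 Wild-type or 5xFAD mice fed PLX5622 (1200 ppm) in AIN-76A chow from 1.5 months of age, examined in 4- and 7-month-old cohorts. Brain sections stained with a Prussian blue kit per kit instructions to detect iron deposits (microbleeds).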

[7] = target: T1, Macrophage colony-stimulating factor 1 receptor (Mus musculus) (UniProt P09581); test: In vivo inhibition of CSF1R in wildtype mouse assessed as number of Iba1 positive cells per FOV in thalamus cortex at 1200 ppm administered as rodent chow starting from 1.5 months to 4 months followed by compound removal and measured after 1 months by immunolabelling based confocal microscopic analysis (reference value: 232 to 320); format: functional; conditions: route po, time 2.5 months
T1 sequence (whole entry): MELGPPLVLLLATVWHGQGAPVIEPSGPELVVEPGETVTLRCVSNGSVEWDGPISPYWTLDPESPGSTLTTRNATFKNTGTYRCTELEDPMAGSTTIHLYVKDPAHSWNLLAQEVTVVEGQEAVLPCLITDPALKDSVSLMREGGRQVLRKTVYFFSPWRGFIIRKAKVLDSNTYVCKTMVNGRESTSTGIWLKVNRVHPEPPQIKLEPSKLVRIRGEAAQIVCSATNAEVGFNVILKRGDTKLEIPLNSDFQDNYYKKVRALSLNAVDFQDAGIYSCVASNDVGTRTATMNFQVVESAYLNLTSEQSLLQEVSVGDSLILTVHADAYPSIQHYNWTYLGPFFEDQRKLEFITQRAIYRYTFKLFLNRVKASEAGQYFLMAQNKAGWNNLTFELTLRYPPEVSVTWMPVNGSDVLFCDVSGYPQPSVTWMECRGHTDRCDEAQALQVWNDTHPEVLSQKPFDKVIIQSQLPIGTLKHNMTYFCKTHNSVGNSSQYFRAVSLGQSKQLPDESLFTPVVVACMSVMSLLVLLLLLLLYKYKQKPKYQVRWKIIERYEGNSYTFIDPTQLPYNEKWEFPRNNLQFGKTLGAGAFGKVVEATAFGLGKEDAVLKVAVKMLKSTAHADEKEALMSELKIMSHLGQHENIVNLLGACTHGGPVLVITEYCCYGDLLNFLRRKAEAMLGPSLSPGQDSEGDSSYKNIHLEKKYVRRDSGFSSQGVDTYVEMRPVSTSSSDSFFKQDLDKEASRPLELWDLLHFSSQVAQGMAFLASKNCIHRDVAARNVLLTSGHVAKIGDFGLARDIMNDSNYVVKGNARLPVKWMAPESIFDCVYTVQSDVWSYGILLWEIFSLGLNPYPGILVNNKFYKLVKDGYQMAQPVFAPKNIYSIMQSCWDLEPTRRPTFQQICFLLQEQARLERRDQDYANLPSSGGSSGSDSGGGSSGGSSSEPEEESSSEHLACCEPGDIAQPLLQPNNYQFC

[8] = target: T1, Macrophage colony-stimulating factor 1 receptor (Mus musculus); test: as §1, with “In vivo inhibition of CSF1R” for “Antialzheimer activity”, “wildtype” for “5XFAD”, “thalamus” for “retro spinal cortex”, “2.451” for “8.816”; format: functional; conditions: route po, time 2.5 months; procedure, shortened: as §2
[9] = target: Serine/threonine-protein kinase D3 (Homo sapiens, UniProt O94806); test: Inhibition of PRKCN (unknown origin)
[10] = Toxicity in wildtype mouse assessed as time in platform zone at 1200 ppm administered as rodent chow for 10 to 24 weeks by Morris water maze test (reference value: 0 to 2.7 sec); conditions: in vivo, po, time 10-24 weeks
[11] = AUC (0 to infinity) in mouse at 1.92 mg/kg, iv administered as single dose; format: ADME, organism-based; conditions: in vivo
Mus musculus [12] = test: Antialzheimer activity in 5XFAD mouse assessed as ApoE immunoreactivity by measuring ApoE intensity of plaque core in thalamus at 1200 ppm administered as rodent chow starting from 1.5 months and measured after 7 months by immunolabeling based confocal microscopic analysis (reference value: 6.13 to 122.68 a.u.); format: functional; conditions: route po, time 5.5 months, 4015 h
[13] = Toxicity in wildtype mouse assessed as distance traveled at 1200 ppm administered as rodent chow for 10 to 24 weeks by Open field test (reference value: 13.381 to 26.996 meter); conditions: in vivo, po, time 10-24 weeks
Mus musculus [14] = test: Antialzheimer activity in 5XFAD mouse assessed as number of Thio-S positive plaques per FOV in thalamus at 1200 ppm administered as rodent chow starting from 1.5 months and measured after 7 months by Thio-S staining based confocal microscopic analysis (reference value: 97 to 282); format: functional; conditions: route po, time 5.5 months, 4015 h
[15] = Effect on Ctsz gene expression in wild type mouse hippocampus at 1200 ppm administered as rodent chow starting from 1.5 months and measured after 7 months by RNA-Seq analysis (reference value: 13.821 to 22.84 RPKM); format: functional; conditions: route po, time 5.5 months, 4015 h
Ephrin type-A receptor 5 = Ephrin type-A receptor 5 (Homo sapiens, UniProt P54756); test: Inhibition of EPHA5 (unknown origin)
[16] = target: Protein kinase C zeta type (Homo sapiens, UniProt Q05513); test: Inhibition of PRKCZ (unknown origin)
[17] = target: Serine/threonine-protein kinase Sgk1 (Homo sapiens, UniProt O00141); test: Inhibition of SGK (unknown origin)
[18] = target: Serine/threonine-protein kinase 4 (Homo sapiens, UniProt Q13043); test: Inhibition of STK4 (unknown origin)
[19] = Effect on Ctsd gene expression in wild type mouse thalamus at 1200 ppm administered as rodent chow starting from 1.5 months and measured after 7 months by RNA-Seq analysis (reference value: 123.974 to 159.747 RPKM); format: functional; conditions: route po, time 5.5 months, 4015 h
[20] = Volume of distribution at steady state in monkey at 1.35 mg/kg, iv administered as single dose; format: ADME, organism-based, Macaca mulatta; conditions: rhesus monkey, in vivo, read-out: Vdss
CDK9/cyclin T1 = CDK9/cyclin T1 (Homo sapiens, UniProt P50750); test: Inhibition of CDK9/CyclinT1 (unknown origin); format: protein-complex assay
[21] = Effect on Ctsd gene expression in wild type mouse cortex at 1200 ppm administered as rodent chow starting from 1.5 months and measured after 7 months by RNA-Seq analysis (reference value: 110.927 to 117.612 RPKM); format: functional; conditions: route po, time 5.5 months, 4015 h
[22] = Effect on Cx3cr1 gene expression in 5XFAD mouse hippocampus at 1200 ppm administered as rodent chow starting from 1.5 months and measured after 7 months by RNA-Seq analysis (reference value: 17.752 to 23.676 RPKM); format: functional; conditions: route po, time 5.5 months, 4015 h

CDK9/cyclin T1, sequence (O60563 whole entry): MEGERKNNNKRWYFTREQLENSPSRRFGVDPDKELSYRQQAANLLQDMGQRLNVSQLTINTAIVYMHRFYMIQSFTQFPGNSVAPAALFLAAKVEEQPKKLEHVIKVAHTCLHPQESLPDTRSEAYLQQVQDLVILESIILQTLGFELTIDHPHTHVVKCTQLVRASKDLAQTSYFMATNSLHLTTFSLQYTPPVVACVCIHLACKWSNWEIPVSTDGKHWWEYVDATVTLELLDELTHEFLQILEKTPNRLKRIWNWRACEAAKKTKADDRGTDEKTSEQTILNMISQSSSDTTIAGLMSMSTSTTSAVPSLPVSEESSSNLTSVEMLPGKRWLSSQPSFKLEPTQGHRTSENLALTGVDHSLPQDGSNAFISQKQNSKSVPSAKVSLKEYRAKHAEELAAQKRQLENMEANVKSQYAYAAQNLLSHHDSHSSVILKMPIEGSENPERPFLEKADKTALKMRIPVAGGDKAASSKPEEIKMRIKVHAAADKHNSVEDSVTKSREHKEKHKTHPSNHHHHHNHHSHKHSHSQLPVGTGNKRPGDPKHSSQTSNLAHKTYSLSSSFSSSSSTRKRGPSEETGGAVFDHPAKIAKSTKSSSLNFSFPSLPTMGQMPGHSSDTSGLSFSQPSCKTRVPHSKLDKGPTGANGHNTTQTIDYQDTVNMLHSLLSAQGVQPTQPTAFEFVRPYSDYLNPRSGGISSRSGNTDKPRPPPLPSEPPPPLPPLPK
CDK9/cyclin T1, sequence (P50750 whole entry): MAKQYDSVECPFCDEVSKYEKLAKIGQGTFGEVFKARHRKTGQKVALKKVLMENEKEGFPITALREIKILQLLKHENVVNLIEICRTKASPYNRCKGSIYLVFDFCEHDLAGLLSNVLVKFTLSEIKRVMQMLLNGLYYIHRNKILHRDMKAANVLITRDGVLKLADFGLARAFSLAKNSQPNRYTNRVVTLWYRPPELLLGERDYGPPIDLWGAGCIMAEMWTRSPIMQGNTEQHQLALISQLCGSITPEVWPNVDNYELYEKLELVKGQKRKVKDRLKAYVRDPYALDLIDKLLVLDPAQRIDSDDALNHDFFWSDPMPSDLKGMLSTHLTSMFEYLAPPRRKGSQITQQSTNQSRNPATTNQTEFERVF
Ephrin type-A receptor 5, sequence (P54756 whole entry): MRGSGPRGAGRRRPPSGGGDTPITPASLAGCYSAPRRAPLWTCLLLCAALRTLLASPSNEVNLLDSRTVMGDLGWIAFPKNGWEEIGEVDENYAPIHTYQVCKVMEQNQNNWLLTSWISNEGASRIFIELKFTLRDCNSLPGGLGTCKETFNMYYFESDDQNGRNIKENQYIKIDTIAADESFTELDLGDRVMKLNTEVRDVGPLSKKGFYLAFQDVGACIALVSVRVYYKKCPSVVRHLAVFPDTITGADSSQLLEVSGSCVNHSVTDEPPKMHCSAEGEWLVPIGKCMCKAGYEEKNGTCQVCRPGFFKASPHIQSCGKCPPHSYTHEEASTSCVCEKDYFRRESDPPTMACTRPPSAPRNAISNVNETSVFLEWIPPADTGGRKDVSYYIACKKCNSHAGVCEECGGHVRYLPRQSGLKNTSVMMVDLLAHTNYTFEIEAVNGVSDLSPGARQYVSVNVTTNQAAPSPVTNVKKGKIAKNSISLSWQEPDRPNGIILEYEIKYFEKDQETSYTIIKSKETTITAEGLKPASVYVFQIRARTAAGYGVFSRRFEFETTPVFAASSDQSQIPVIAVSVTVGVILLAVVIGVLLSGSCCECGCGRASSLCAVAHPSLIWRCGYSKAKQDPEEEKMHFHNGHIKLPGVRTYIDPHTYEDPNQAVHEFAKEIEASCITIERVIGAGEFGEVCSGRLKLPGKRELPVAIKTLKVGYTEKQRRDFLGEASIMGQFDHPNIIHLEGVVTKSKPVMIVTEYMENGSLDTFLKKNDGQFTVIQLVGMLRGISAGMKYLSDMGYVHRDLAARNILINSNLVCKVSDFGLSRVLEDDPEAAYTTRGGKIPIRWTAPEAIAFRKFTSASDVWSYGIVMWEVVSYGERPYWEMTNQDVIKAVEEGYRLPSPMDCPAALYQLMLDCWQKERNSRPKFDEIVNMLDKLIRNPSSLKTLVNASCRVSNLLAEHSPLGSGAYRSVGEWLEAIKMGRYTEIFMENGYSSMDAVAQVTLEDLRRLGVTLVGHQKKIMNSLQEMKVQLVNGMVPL
Serine/threonine-protein kinase MRCK alpha, sequence (Q5VT25 whole entry): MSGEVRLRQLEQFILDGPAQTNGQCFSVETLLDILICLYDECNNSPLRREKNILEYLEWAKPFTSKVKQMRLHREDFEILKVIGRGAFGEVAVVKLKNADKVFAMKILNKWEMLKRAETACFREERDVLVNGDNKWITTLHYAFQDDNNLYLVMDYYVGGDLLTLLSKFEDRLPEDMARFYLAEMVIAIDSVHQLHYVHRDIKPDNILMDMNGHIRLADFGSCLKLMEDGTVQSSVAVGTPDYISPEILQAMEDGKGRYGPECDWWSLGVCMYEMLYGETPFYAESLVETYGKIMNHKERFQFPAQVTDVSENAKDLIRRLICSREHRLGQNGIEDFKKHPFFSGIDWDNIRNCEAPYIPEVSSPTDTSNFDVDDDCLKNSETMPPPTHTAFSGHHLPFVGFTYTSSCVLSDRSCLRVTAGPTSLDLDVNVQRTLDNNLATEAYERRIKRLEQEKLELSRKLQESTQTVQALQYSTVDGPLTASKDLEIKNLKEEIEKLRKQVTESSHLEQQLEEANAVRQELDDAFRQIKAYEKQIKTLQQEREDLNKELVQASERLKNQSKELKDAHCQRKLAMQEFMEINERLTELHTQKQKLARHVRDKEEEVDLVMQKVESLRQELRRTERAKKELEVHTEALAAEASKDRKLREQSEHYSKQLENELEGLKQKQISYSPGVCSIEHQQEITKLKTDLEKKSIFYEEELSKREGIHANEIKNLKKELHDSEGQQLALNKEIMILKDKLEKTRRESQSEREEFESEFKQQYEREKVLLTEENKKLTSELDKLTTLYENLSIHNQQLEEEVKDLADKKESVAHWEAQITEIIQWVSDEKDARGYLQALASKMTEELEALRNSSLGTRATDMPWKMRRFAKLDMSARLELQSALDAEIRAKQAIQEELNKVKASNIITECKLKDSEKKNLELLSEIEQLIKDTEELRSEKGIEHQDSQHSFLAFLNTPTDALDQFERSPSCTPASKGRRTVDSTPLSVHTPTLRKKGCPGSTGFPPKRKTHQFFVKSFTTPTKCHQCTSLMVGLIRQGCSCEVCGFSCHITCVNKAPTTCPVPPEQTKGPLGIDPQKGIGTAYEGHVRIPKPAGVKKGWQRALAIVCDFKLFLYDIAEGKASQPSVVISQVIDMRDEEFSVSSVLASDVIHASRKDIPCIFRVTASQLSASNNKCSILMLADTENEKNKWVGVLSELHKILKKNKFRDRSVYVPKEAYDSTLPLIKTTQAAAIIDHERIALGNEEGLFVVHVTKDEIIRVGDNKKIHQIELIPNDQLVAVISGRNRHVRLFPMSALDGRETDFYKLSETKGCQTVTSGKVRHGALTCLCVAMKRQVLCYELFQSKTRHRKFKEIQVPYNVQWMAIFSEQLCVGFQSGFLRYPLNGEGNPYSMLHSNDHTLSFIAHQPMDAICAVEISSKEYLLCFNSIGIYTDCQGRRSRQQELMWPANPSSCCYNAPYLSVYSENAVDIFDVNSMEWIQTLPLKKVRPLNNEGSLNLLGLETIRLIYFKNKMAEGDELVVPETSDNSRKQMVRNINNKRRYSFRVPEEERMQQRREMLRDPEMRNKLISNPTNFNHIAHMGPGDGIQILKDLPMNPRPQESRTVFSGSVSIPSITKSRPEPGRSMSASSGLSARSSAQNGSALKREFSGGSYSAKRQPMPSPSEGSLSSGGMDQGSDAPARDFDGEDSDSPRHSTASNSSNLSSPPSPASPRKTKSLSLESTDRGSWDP
Serine/threonine-protein kinase Sgk1, sequence (O00141 whole entry): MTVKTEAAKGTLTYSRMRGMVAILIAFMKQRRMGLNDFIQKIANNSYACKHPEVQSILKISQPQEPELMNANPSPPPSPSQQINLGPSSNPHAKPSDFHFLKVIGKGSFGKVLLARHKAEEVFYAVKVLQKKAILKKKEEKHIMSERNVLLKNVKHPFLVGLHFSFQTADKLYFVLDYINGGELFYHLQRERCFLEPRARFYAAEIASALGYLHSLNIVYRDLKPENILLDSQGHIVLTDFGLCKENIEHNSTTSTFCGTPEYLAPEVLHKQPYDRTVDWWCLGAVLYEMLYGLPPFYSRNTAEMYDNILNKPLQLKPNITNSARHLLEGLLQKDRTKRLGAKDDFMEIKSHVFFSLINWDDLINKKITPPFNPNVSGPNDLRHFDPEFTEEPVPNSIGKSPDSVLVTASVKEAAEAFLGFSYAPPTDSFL
G protein-coupled receptor kinase 5, sequence (P34947 whole entry): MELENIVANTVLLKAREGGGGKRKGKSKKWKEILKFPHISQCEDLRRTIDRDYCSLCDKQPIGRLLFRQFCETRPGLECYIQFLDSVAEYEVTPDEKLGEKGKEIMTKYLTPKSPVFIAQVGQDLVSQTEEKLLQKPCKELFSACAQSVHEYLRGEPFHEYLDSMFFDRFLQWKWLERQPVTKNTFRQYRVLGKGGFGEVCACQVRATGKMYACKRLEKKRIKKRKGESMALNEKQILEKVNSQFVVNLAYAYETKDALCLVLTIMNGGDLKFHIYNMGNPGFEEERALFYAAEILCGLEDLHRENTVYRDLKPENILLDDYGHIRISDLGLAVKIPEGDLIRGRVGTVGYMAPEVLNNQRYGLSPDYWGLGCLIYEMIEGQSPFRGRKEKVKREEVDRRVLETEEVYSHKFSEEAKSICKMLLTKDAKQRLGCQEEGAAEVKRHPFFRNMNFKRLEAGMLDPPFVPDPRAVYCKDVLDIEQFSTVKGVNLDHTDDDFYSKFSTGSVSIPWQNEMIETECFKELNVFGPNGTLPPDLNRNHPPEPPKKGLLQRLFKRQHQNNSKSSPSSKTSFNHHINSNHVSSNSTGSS

## COc1ncc(F)cc1CNc1ccc(Cc2c[nH]c3ncc(C)cc23)c(F)n1 [PLX-5622]
[1]
  AUC(0-inf): 2.1 µg·h/mL
[2]
  IC50: > 1 µM
Mus musculus [3]
  Activity: 7.551%
[4]
  IC50: > 1 µM
Mus musculus [5]
  Activity: Active
Mus musculus [6]
  Flu intensity: 6.682 a.u.
[7]
  Activity: 270
[8]
  Flu intensity: 0.273 a.u.
[9]
  IC50: > 1 µM
[10]
  Time: 0.4 s
[11]
  AUC(0-inf): 15.5 µg·h/mL
Mus musculus [12]
  Flu intensity: 0.77 a.u.
[13]
  Activity: 9.067 m
Mus musculus [14]
  Activity: 45
[15]
  Activity: 14.33 RPKM
Ephrin type-A receptor 5
  IC50: > 1 µM
[16]
  IC50: > 1 µM
[17]
  IC50: > 1 µM
[18]
  IC50: > 1 µM
[19]
  Activity: 100.931 RPKM
[20]
  Vd: 1.6 L/kg
CDK9/cyclin T1
  IC50: > 1 µM
[21]
  Activity: 76.394 RPKM
[22]
  Activity: 1.607 RPKM
